For orientation: EC50 means the midpoint of the concentration-response curve.

Series [1] can be described thus: Toxicity in Paracoccus sp. 4M6 assessed as growth inhibition at 100 uM after 15 hrs by Syto61 based-fluorescence analysis relative to control.
Series [2] is described as follows: Toxicity in Pseudoalteromonas lipolytica TC8 assessed as growth inhibition at 100 uM after 15 hrs by Syto61 based-fluorescence analysis relative to control.
Series [3] relates to Pseudoalteromonas lipolytica. The experiment in a line: Antibiofilm activity against Pseudoalteromonas lipolytica TC8 assessed as microbial adhesion at 200 uM after 15 hrs by Syto61 based-fluorescence analysis relative to control. Format: functional. The method, boiled down: (§1)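 Cells grown in VNSS at 20 °C to stationary phase, centrifuged, and resuspended in sterile artificial seawater to OD600 0.2–0.4. Suspension incubated with compound at 200 µM in triplicate for 15 h at 20 °C. Loose cells removed with three washes in 36 g/L NaCl. Attached cells stained 10 min at room temperature with 40 µmol/L Syto 61, then washed and the stain solubilised. Fluorescence read at ex 615/em 670 nm against untreated adhesion-control wells.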

Series [4] deals with Pseudoalteromonas lipolytica. The experiment in a line: Antibiofilm activity against Pseudoalteromonas lipolytica TC8 assessed as reduction in adhesion after 15 hrs by Syto61 based-fluorescence analysis relative to control. Format: functional. As to conditions: TC8, 15 h. The method in brief:
(§2)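 Adhesion assay: cells from a 20 °C VNSS stationary-phase culture were resuspended in artificial seawater (OD600 0.2–0.4). They were exposed to a range of compound concentrations in triplicate for 15 h at 20 °C, then washed with 36 g/L NaCl and stained 10 min with 40 µmol/L Syto 61. Fluorescence was read at ex 615/em 670 nm relative to bacteria-only controls. EC50 came from dose-response curve fitting.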

The subject of series [5] is Pseudoalteromonas ulvae. Put plainly: Antibiofilm activity against Pseudoalteromonas ulvae TC14 assessed as microbial adhesion at 200 uM after 15 hrs by Syto61 based-fluorescence analysis relative to control. Format: functional. The method, boiled down: as §1
For series [6], the system named is Pseudoalteromonas ulvae. The experiment in a line: Antibiofilm activity against Pseudoalteromonas ulvae TC14 assessed as reduction in adhesion after 15 hrs by Syto61 based-fluorescence analysis relative to control. The format is functional. To be noted: TC14, 15 h. The method in brief: as §2
The subject of series [7] is Paracoccus sp. Put plainly: Antibiofilm activity against Paracoccus sp. 4M6 assessed as microbial adhesion at 200 uM after 15 hrs by Syto61 based-fluorescence analysis relative to control. The format is functional. The method in brief: as §1
The subject of series [8] is Paracoccus sp. Put plainly: Antibiofilm activity against Paracoccus sp. 4M6 assessed as reduction in adhesion after 15 hrs by Syto61 based-fluorescence analysis relative to control. Format: functional. To be noted: Paracoccus sp. (in: a-proteobacteria), 4M6, 15 h. The method in brief: as §2
Series [9] can be described thus: Toxicity in Pseudoalteromonas ulvae TC14 assessed as growth inhibition at 100 uM after 15 hrs by Syto61 based-fluorescence analysis relative to control.
Series [10] in a line: Toxicity in Pseudoalteromonas lipolytica TC8 assessed as effect on viability at 100 uM after 6 hrs by resazurin-staining assay relative to control. The method in brief: (§3)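 Strains grown in VNSS at 20 °C. Bacterial suspension added to VNSS wells containing compound at 100 µM, triplicate, with solvent and untreated controls. OD600 followed hourly for 6 h. Resazurin was then added and fluorescence read after 2 h. Percent viability was calculated as in the Syto 61 adhesion assay.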
For orientation: Alamar Blue is a resazurin reagent that responds to reducing activity.

The nature of series [11]: Toxicity in Paracoccus sp. 4M6 assessed as effect on viability at 100 uM after 6 hrs by resazurin-staining assay relative to control. The method, boiled down:
as §3

A short description of series [12]: Toxicity in Pseudoalteromonas ulvae TC14 assessed as effect on viability at 100 uM after 6 hrs by resazurin-staining assay relative to control. The method in brief: as §3

As for `COc1ccc(CCn2cc(C(=O)NCCc3cc(Br)c(O)c(Br)c3)nn2)cc1Br`, the Activity result is listed as “Non-toxic” in [1]; “Non-toxic” in [2]; 29.7% in series [3]; 5.9% in the series with Pseudoalteromonas ulvae [5]; 28.8% in the series on Paracoccus sp. [7]; “Toxic” in [9]. Also, the Activity entry in series [10], in series [11] and in [12] was “Non-toxic” throughout. For the same compound, the EC50 in series [4] is 67.8 µM; in the series on Pseudoalteromonas ulvae [6], 8.8 µM; in the series on Paracoccus sp. [8], 40.7 µM.
Regarding `CC1(C)S[C@@H]2[C@H](NC(=O)[C@H](N)c3ccccc3)C(=O)N2[C@H]1C(=O)O` [AMPICILLIN], the Activity entry in series [1] is “Toxic”; in series [2] it was “Toxic”; in [3] it was 8.9%; with Pseudoalteromonas ulvae [5], 4.9%; in the series on Paracoccus sp. [7], 33.9%; in series [10], “Toxic”. In addition, the Activity result in series [11] and in series [12] was “Toxic” each time. The EC50 in [4] is 17.9 µM; in the series on Pseudoalteromonas ulvae [6] it was 9.3 µM; with Paracoccus sp. [8] it was 144 µM.
For the compound `O=C(NCCc1ccc(O)cc1)c1cn(CCc2ccc(O)c(Br)c2)nn1`, the Activity result in [1] is listed as “Non-toxic”; in [2], “Non-toxic”; in series [3], 35%; in the series on Pseudoalteromonas ulvae [5], 31.4%; in the series with Paracoccus sp. [7], 43.4%; in series [10], “Non-toxic”. In addition, the Activity result in series [11] and in [12] was “Non-toxic” in each case. Further, the half-maximal effective concentration (EC50) in series [4] turned out to be 113 µM; in the series with Pseudoalteromonas ulvae [6], 69.3 µM; with Paracoccus sp. [8] it was 156 µM.
Regarding `COc1ccc(CCn2cc(C(=O)NCCCCN)nn2)cc1Br.O=C(O)C(F)(F)F`, the Activity (in series [3]; in the series with Pseudoalteromonas ulvae [5]; in the series on Paracoccus sp. [7]) was greater than 75% throughout.
On to `COc1ccc(Cn2cc(C(=O)NCCCCN)nn2)cc1Br.O=C(O)C(F)(F)F`, for which the Activity (in series [3]; in the series on Pseudoalteromonas ulvae [5]; in the series with Paracoccus sp. [7]) was greater than 75% each time.
As for `COc1ccc(CCn2cc(C(=O)NCCNC(=N)N)nn2)cc1Br.O=C(O)C(F)(F)F`, the Activity (in [3]; with Pseudoalteromonas ulvae [5]; with Paracoccus sp. [7]) was greater than 75% throughout.
Regarding `COc1ccc(CCn2cc(C(=O)NCCc3ccc(O)cc3)nn2)cc1Br`, the Activity entry is listed as “Non-toxic” in [1]; “Non-toxic” in series [2]; 35% in series [3]; 18.7% in the series with Pseudoalteromonas ulvae [5]; 28.2% with Paracoccus sp. [7]; “Non-toxic” in [10]. The Activity entry in series [11] and in [12] was “Non-toxic” in each case. Further, the EC50 was 104 µM in [4], 32.6 µM in the series with Pseudoalteromonas ulvae [6] and 72.9 µM in the series with Paracoccus sp. [8].
For `COc1ccc(Cn2cc(C(=O)NCCc3cnc[nH]3)nn2)cc1Br`, the Activity (in series [3]; in the series on Pseudoalteromonas ulvae [5]; in the series on Paracoccus sp. [7]) was greater than 75% throughout.
For the compound `COc1ccc(Cn2cc(C(=O)NCCCCNC(=N)N)nn2)cc1Br.O=C(O)C(F)(F)F`, the Activity (in series [3]; in the series on Pseudoalteromonas ulvae [5]; with Paracoccus sp. [7]) was greater than 75% in each case.
In the case of `O=C(NCCc1cnc[nH]1)c1cn(CCc2ccc(O)cc2)nn1`, the Activity (in series [3]; with Pseudoalteromonas ulvae [5]; in the series with Paracoccus sp. [7]) was greater than 75% in each case.
As to `COc1ccc(Cn2cc(C(=O)NCCCN)nn2)cc1Br.O=C(O)C(F)(F)F`, the Activity (in series [3]; with Pseudoalteromonas ulvae [5]; in the series on Paracoccus sp. [7]) was greater than 75% throughout.
Consider `COc1ccc(CCn2cc(C(=O)NCCN)nn2)cc1Br.O=C(O)C(F)(F)F`, for which the Activity (in series [3]; with Pseudoalteromonas ulvae [5]; in the series with Paracoccus sp. [7]) was greater than 75% each time.
For the compound `COc1ccc(CCn2cc(C(=O)NCCCNC(=N)N)nn2)cc1Br.O=C(O)C(F)(F)F`, the Activity (in series [3]; in the series on Pseudoalteromonas ulvae [5]; in the series with Paracoccus sp. [7]) was greater than 75% each time.
With `COc1ccc(Cn2cc(C(=O)NCCc3cc(Br)c(O)c(Br)c3)nn2)cc1Br`, the Activity result was “Non-toxic” in series [1]; “Non-toxic” in series [2]; 40% in series [3]; 23.3% in the series on Pseudoalteromonas ulvae [5]; 37.9% with Paracoccus sp. [7]; “Non-toxic” in series [10]. The Activity result in series [11] and in series [12] was “Non-toxic” each time. For the same compound, the EC50 in series [4] came to 124 µM; in the series with Pseudoalteromonas ulvae [6] it was 40.2 µM; in the series on Paracoccus sp. [8], 84 µM.
On to `COc1ccc(Cn2cc(C(=O)NCCCNC(=N)N)nn2)cc1Br.O=C(O)C(F)(F)F`, for which the Activity (in series [3]; in the series on Pseudoalteromonas ulvae [5]; with Paracoccus sp. [7]) was greater than 75% each time.
As for `COc1ccc(CCn2cc(C(=O)NCCc3cnc[nH]3)nn2)cc1Br`, the Activity (in series [3]; in the series with Pseudoalteromonas ulvae [5]; with Paracoccus sp. [7]) was greater than 75% throughout.
As for `COc1ccc(Cn2cc(C(=O)NCCc3ccc(O)cc3)nn2)cc1Br`, the Activity result in series [1] is recorded as “Non-toxic”; in series [2], “Non-toxic”; in [3] it was 38.3%; in the series with Pseudoalteromonas ulvae [5], 20.7%; in the series on Paracoccus sp. [7] it was 31.2%; in [10], “Non-toxic”. Also, the Activity entry in series [11] and in [12] was “Non-toxic” throughout. Besides, the EC50 in series [4] came out at 134 µM; in the series on Pseudoalteromonas ulvae [6] it was 40 µM; in the series with Paracoccus sp. [8], 97.3 µM.
Turning to `O=C(NCCc1cnc[nH]1)c1cn(CCc2ccc(O)c(Br)c2)nn1`, the Activity (in [3]; with Pseudoalteromonas ulvae [5]; with Paracoccus sp. [7]) was greater than 75% each time.
`O=C(NCCc1cc(Br)c(O)c(Br)c1)c1cn(CCc2cc(Br)c(O)c(Br)c2)nn1`: the Activity result is recorded as “Non-toxic” in [1]; “Non-toxic” in [2]; 40.32% in series [3]; 29.3% with Pseudoalteromonas ulvae [5]; 38.7% in the series on Paracoccus sp. [7]; “Non-toxic” in [10]. Besides, the Activity entry in series [11] and in [12] was “Non-toxic” each time. Moreover, the values for the EC50 (in series [4]; in the series on Pseudoalteromonas ulvae [6]; in the series on Paracoccus sp. [8]) were 96 µM, 26.6 µM and 83.2 µM, respectively.
Consider `COc1ccc(Cn2cc(C(=O)NCCNC(=N)N)nn2)cc1Br.O=C(O)C(F)(F)F`, for which the Activity (in [3]; in the series on Pseudoalteromonas ulvae [5]; in the series on Paracoccus sp. [7]) was greater than 75% in each case.
As for `COc1ccc(Cn2cc(C(=O)NCCN)nn2)cc1Br.O=C(O)C(F)(F)F`, the Activity (in series [3]; in the series with Pseudoalteromonas ulvae [5]; with Paracoccus sp. [7]) was greater than 75% throughout.
With `COc1ccc(CCn2cc(C(=O)NCCCN)nn2)cc1Br.O=C(O)C(F)(F)F`, the Activity (in series [3]; in the series on Pseudoalteromonas ulvae [5]; with Paracoccus sp. [7]) was greater than 75% in each case.
Regarding `O=C(NCCc1ccc(O)cc1)c1cn(CCc2ccc(O)cc2)nn1`, the Activity entry in [1] is given as “Non-toxic”; in series [2], “Non-toxic”; in [3] it was 43%; with Pseudoalteromonas ulvae [5], 16%; with Paracoccus sp. [7], 44.5%; in [10] it was “Non-toxic”. The Activity result in series [11] and in series [12] was “Non-toxic” each time. The EC50 in series [4] came to 170 µM; with Pseudoalteromonas ulvae [6], 72.9 µM; in the series with Paracoccus sp. [8], 196 µM.
As for `COc1ccc(CCn2cc(C(=O)NCCCCNC(=N)N)nn2)cc1Br.O=C(O)C(F)(F)F`, the Activity (in series [3]; in the series on Pseudoalteromonas ulvae [5]; with Paracoccus sp. [7]) was greater than 75% each time.

Values taken from ChEMBL document CHEMBL3739258, “Click-based synthesis of bromotyrosine alkaloid analogs as potential anti-biofilm leads for SAR studies” (Bioorg Med Chem Lett, 2015).
